From ChEMBL document CHEMBL3785037, “Compound profiling and 3D-QSAR studies of hydrazone derivatives with activity against intracellular Trypanosoma cruzi” (Bioorg Med Chem, 2016) come the findings set out here.

For data set [1], the system named is HepG2. The data set is described as follows: Cytotoxicity against human HepG2 cells 48 hrs by CellTiter-Glo luminiscence assay. The class given is functional. The settings on record: HepG2, 48 h, read-out: TC50 (the source's name). The gist of the method: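 Human hepatoma cells were plated at 3,000 cells/well onto pre-dispensed compounds, handled as for the fibroblast assay, and incubated 48 h at 37 °C, 5% CO2. ATP-based viability was read by CellTiter-Glo luminescence after room-temperature incubation. TC50 was obtained by nonlinear regression.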

A short description of data set [2]: Cytotoxicity against mouse NIH/3T3 cells after 4 days by CellTiter-Glo luminiscence assay. It counts as cell-based, NIH3T3. The following applies: read-out: TC50. The gist of the method: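 Mouse embryonic fibroblasts were seeded at 1x10^3 cells/well onto pre-dispensed compounds (top concentration 100 μM) for 4 days at 37 °C, 5% CO2. Controls were 0.5% DMSO (100% viable) and amphotericin B 50 μM (100% toxicity). Viability was measured as ATP by CellTiter-Glo luminescence at room temperature. TC50 was obtained by nonlinear regression.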

Data set [3] has as its system Trypanosoma cruzi. The data set is described as follows: Antitrypanosomal activity against intracellular amastigotes stage of recombinant Trypanosoma cruzi Tulahuen expressing beta galactosidase infected in NIH/3T3 cells assessed as growth inhibition after 4 days by HTS-ready assay. The class given is functional, organism-based. The settings on record: NIH3T3, 96 h. The gist of the method:
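NIH-3T3 fibroblasts were mixed 1:1 with β-galactosidase-expressing Tulahuen trypomastigotes from LLC-MK2 culture supernatants, at 1x10^3 cells/well, onto pre-dispensed compounds (50 to 0.00085 μM, DMSO ≤0.5%). Cultures were held 4 days at 37 °C, 5% CO2. Resorufin-β-D-galactopyranoside (5 µM in PBS with Igepal) was added for 4 h at room temperature, and fluorescence was read at 531/595 nm. Untreated parasites served as negative control.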

A short description of data set [4]: Selectivity index, ratio of TC50 for mouse NIH/3T3 cells to IC50 for amastigotes stage of recombinant Trypanosoma cruzi Tulahuen expressing beta galactosidase infected in NIH/3T3 cells. The following applies: read-out: Selectivity Index. It counts as toxicity, cell-based.

Each structure is given as a SMILES string.

For the compound `CNC(=S)N/N=C(\C)c1ccc(Cl)c(Cl)c1`, the CC50 in data set [1] was greater than 100 µM. For the same compound, the CC50 at 96 h in data set [2] is greater than 50.1 µM. For the same compound, the IC50 in data set [3] (read-out: IC50) was 17 µM.
As to `Clc1ccc(-c2csc(N/N=C/c3ccccn3)n2)cc1`, the CC50 in data set [1] was greater than 100 µM. Further, the CC50 at 96 h in data set [2] is greater than 50.1 µM. In addition, the IC50 in data set [3] (read-out: IC50) and in data set [3] (read-out: pIC50 (converted)) was 1.86 µM throughout. For the same compound, the selectivity ratio in data set [4] came out at 26.9.
Turning to `O=[N+]([O-])c1cccc(-c2csc(N/N=C/c3ccccn3)n2)c1`, the CC50 in data set [1] was greater than 100 µM. Besides, the CC50 at 96 h in data set [2] was 38 µM. Further, the IC50 in data set [3] (read-out: IC50) and in data set [3] (read-out: pIC50 (converted)) was 1.62 µM in each case. Moreover, the selectivity ratio in data set [4] was determined as 23.5.
Take `CCC1S/C(=N/N=C(\C)c2ccc(Cl)c(Cl)c2)N(c2ccccc2)C1=O` (centres undefined): the CC50 in data set [1] was greater than 100 µM. The CC50 at 96 h in data set [2] is greater than 50.1 µM. Also, the IC50 in data set [3] (read-out: IC50) was greater than 50.1 µM.
For the compound `NC(=S)N/N=C/CSc1cccc(Cl)c1`, in data set [1], the CC50 was greater than 100 µM. In addition, the CC50 at 96 h in data set [2] is greater than 50.1 µM. In addition, the IC50 in data set [3] (read-out: IC50) and in data set [3] (read-out: pIC50 (converted)) was 1.78 µM each time. Moreover, the selectivity ratio in data set [4] amounted to 28.1.
Take `C/C(=N\N=C(\N)S)c1ccc(Cl)c(Cl)c1`: the CC50 in data set [1] turned out to be 43.6 µM. The CC50 at 96 h in data set [2] was 17.8 µM. In data set [3] (read-out: IC50), the IC50 came to 0.63 µM.
